Test results taken from ChEMBL document CHEMBL2401735, “Synthesis and cytotoxicity of novel (thiazol-2-yl)hydrazine derivatives as promising anti-Candida agents” (Eur J Med Chem, 2013).
In brackets after ≈: the same amount, converted by molar mass.

Key:
[1] = system: Candida tropicalis; assay: Anticandida activity against Candida tropicalis clinical isolate assessed as growth inhibition after 24 hrs by broth microdilution method; format: functional
In short: (§1)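 Clinical Candida isolates subcultured for purity and optimal growth before testing; compounds dissolved in DMSO. Broth microdilution per NCCLS in Sabouraud dextrose broth, serial dilutions, inoculum about 10³/mL, with growth control and medium-only control; 24 h incubation at 37 °C. MIC is the lowest concentration giving complete visible inhibition.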

[2] = system: Streptococcus alpha-hemolyticus; assay: Antibacterial activity against Streptococcus alpha-hemolyticus assessed as growth inhibition after 18 to 22 hrs by broth microdilution method
[3] = system: Staphylococcus warneri; assay: Antibacterial activity against Staphylococcus warneri assessed as growth inhibition after 18 to 22 hrs by broth microdilution method; format: functional
In short: (§2)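 Bacterial isolates subcultured for purity, identified conventionally. Broth microdilution per NCCLS in Mueller-Hinton II broth; plates with growth control (no compound) and medium-only control, incubated 18-22 h at 35 °C. MIC taken as lowest concentration giving complete growth inhibition by unaided eye.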

[4] = system: Klebsiella oxytoca; assay: Antibacterial activity against Klebsiella oxytoca assessed as growth inhibition after 18 to 22 hrs by broth microdilution method; format: functional; in short: as §2
[5] = system: Enterobacter sp.; assay: Antibacterial activity against Enterobacter spp. assessed as growth inhibition after 18 to 22 hrs by broth microdilution method; format: functional; in short: as §2
[6] = system: Pichia kudriavzevii; assay: Anticandida activity against Candida krusei clinical isolate assessed as growth inhibition after 24 hrs by broth microdilution method; format: functional; in short: as §1
[7] = system: Staphylococcus aureus; assay: Antibacterial activity against Staphylococcus aureus assessed as growth inhibition after 18 to 22 hrs by broth microdilution method; format: functional; in short: as §2
[8] = system: Enterococcus faecalis; assay: Antibacterial activity against […] assessed as growth inhibition after 18 to 22 hrs by broth microdilution method; format: functional; in short: as §2
[9] = system: Nakaseomyces glabratus; assay: Anticandida activity against Candida glabrata clinical isolate assessed as growth inhibition after 24 hrs by broth microdilution method; format: functional; in short: as §1
[10] = system: [Candida] sake; assay: Anticandida activity against Candida sake clinical isolate assessed as growth inhibition after 24 hrs by broth microdilution method; format: functional; conditions: Fermentozyma sake; in short: as §1
[11] = system: Proteus mirabilis; assay: Antibacterial activity against Proteus mirabilis assessed as growth inhibition after 18 to 22 hrs by broth microdilution method; format: functional; in short: as §2
[12] = system: Escherichia coli; assay: Antibacterial activity against Escherichia coli assessed as growth inhibition after 18 to 22 hrs by broth microdilution method; format: functional; in short: as §2
[13] = system: Candida parapsilosis; assay: Anticandida activity against Candida parapsilosis clinical isolate assessed as growth inhibition after 24 hrs by broth microdilution method; format: functional; conditions: Lodderomyces parapsilosis; in short: as §1
[14] = system: Candida albicans; assay: Anticandida activity against Candida albicans clinical isolate assessed as growth inhibition after 24 hrs by broth microdilution method; format: functional; in short: as §1

| MIC [1] | MIC [3] | MIC [4] | MIC [5] | MIC [6] | MIC [7] | MIC [8] | MIC [9] | MIC [10] | MIC [11] | MIC [12] | MIC [13] | MIC [14] | Compound | MIC [2] |
| --- | --- | --- | --- | --- | --- | --- | --- | --- | --- | --- | --- | --- | --- | --- |
| 256 µg/mL (≈ 879 µM) | > 256 µg/mL | > 256 µg/mL | > 256 µg/mL | 256 µg/mL (≈ 879 µM) | > 256 µg/mL | > 256 µg/mL | 128 µg/mL (≈ 439 µM) | 256 µg/mL (≈ 879 µM) | > 256 µg/mL | > 256 µg/mL | 256 µg/mL (≈ 879 µM) | 128 µg/mL (≈ 439 µM) | COc1ccc(-c2csc(NN=C(C)C)n2)c(OC)c1 | > 256 µg/mL |
| 4 µg/mL (≈ 12.7 µM) | > 256 µg/mL | > 256 µg/mL | > 256 µg/mL | 8 µg/mL (≈ 25.5 µM) | > 256 µg/mL | > 256 µg/mL | 4 µg/mL (≈ 12.7 µM) | 8 µg/mL (≈ 25.5 µM) | > 256 µg/mL | > 256 µg/mL | 8 µg/mL (≈ 25.5 µM) | 2 µg/mL (≈ 6.36 µM) | CC/C(C)=N/Nc1nc(-c2ccc(Cl)cc2Cl)cs1 | > 256 µg/mL |
| 256 µg/mL (≈ 737 µM) | > 256 µg/mL | > 256 µg/mL | > 256 µg/mL | 256 µg/mL (≈ 737 µM) | > 256 µg/mL | > 256 µg/mL | 128 µg/mL (≈ 368 µM) | 256 µg/mL (≈ 737 µM) | > 256 µg/mL | > 256 µg/mL | 256 µg/mL (≈ 737 µM) | 128 µg/mL (≈ 368 µM) | CCCC/C(CC)=N/Nc1nc(-c2ccc(OC)cc2OC)cs1 | > 256 µg/mL |
| 256 µg/mL (≈ 712 µM) | > 256 µg/mL | > 256 µg/mL | > 256 µg/mL | 256 µg/mL (≈ 712 µM) | > 256 µg/mL | > 256 µg/mL | 256 µg/mL (≈ 712 µM) | 256 µg/mL (≈ 712 µM) | > 256 µg/mL | > 256 µg/mL | 256 µg/mL (≈ 712 µM) | 64 µg/mL (≈ 178 µM) | COc1ccc(-c2csc(NN=C3CCCCCCC3)n2)c(OC)c1 | > 256 µg/mL |
| 4 µg/mL (≈ 13.3 µM) | > 256 µg/mL | > 256 µg/mL | > 256 µg/mL | 8 µg/mL (≈ 26.5 µM) | > 256 µg/mL | > 256 µg/mL | 2 µg/mL (≈ 6.63 µM) | 8 µg/mL (≈ 26.5 µM) | > 256 µg/mL | > 256 µg/mL | 8 µg/mL (≈ 26.5 µM) | 0.5 µg/mL (≈ 1.66 µM) | CCCCC/C(C)=N/Nc1nc(-c2ccc(C)cc2)cs1 | > 256 µg/mL |
| 2 µg/mL (≈ 7.65 µM) | > 256 µg/mL | > 256 µg/mL | > 256 µg/mL | 16 µg/mL (≈ 61.2 µM) | > 256 µg/mL | > 256 µg/mL | 0.5 µg/mL (≈ 1.91 µM) | 16 µg/mL (≈ 61.2 µM) | > 256 µg/mL | > 256 µg/mL | 16 µg/mL (≈ 61.2 µM) | 0.25 µg/mL (≈ 0.957 µM) | COc1ccc(-c2csc(NN=C(C)C)n2)cc1 | > 256 µg/mL |
| 256 µg/mL (≈ 712 µM) | > 256 µg/mL | > 256 µg/mL | > 256 µg/mL | 256 µg/mL (≈ 712 µM) | > 256 µg/mL | > 256 µg/mL | 64 µg/mL (≈ 178 µM) | 256 µg/mL (≈ 712 µM) | > 256 µg/mL | > 256 µg/mL | 256 µg/mL (≈ 712 µM) | 64 µg/mL (≈ 178 µM) | COc1ccc(-c2csc(N/N=C(\C)C3CCCCC3)n2)c(OC)c1 | > 256 µg/mL |
| 4 µg/mL (≈ 11.2 µM) | > 256 µg/mL | > 256 µg/mL | > 256 µg/mL | 4 µg/mL (≈ 11.2 µM) | > 256 µg/mL | > 256 µg/mL | 4 µg/mL (≈ 11.2 µM) | 8 µg/mL (≈ 22.5 µM) | > 256 µg/mL | > 256 µg/mL | 8 µg/mL (≈ 22.5 µM) | 2 µg/mL (≈ 5.61 µM) | CCCC/C(CC)=N/Nc1nc(-c2ccc(Cl)cc2Cl)cs1 | > 256 µg/mL |
| 256 µg/mL (≈ 801 µM) | > 256 µg/mL | > 256 µg/mL | > 256 µg/mL | 256 µg/mL (≈ 801 µM) | > 256 µg/mL | > 256 µg/mL | 128 µg/mL (≈ 401 µM) | 256 µg/mL (≈ 801 µM) | > 256 µg/mL | > 256 µg/mL | 256 µg/mL (≈ 801 µM) | 128 µg/mL (≈ 401 µM) | CCC/C(C)=N/Nc1nc(-c2ccc(OC)cc2OC)cs1 | > 256 µg/mL |
| 256 µg/mL (≈ 772 µM) | > 256 µg/mL | > 256 µg/mL | > 256 µg/mL | 256 µg/mL (≈ 772 µM) | > 256 µg/mL | > 256 µg/mL | 128 µg/mL (≈ 386 µM) | 256 µg/mL (≈ 772 µM) | > 256 µg/mL | > 256 µg/mL | 256 µg/mL (≈ 772 µM) | 64 µg/mL (≈ 193 µM) | C=CCC/C(C)=N/Nc1nc(-c2ccc(OC)cc2OC)cs1 | > 256 µg/mL |

| Compound | MIC [1] | MIC [3] | MIC [4] | MIC [5] | MIC [6] | MIC [7] | MIC [8] | MIC [9] | MIC [10] | MIC [11] | MIC [12] | MIC [13] | MIC [14] | MIC [2] |
| --- | --- | --- | --- | --- | --- | --- | --- | --- | --- | --- | --- | --- | --- | --- |
| CC(C)(O/N=C(\C(=O)N[C@@H]1C(=O)N2C(C(=O)[O-])=C(C[n+]3ccccc3)CS[C@H]12)c1csc(N)n1)C(=O)O [CEFTAZIDIME] | – | 4 µg/mL (≈ 7.32 µM) | 8 µg/mL (≈ 14.6 µM) | 8 µg/mL (≈ 14.6 µM) | – | 2 µg/mL (≈ 3.66 µM) | 4 µg/mL (≈ 7.32 µM) | – | – | 8 µg/mL (≈ 14.6 µM) | 4 µg/mL (≈ 7.32 µM) | – | – | 4 µg/mL (≈ 7.32 µM) |
